ChEMBL document CHEMBL4732111, “A greener protocol for the synthesis of phosphorochalcogenoates: Antioxidant and free radical scavenging activities” (Eur J Med Chem, 2021)

Experiments:
[1] = Toxicity in Swiss mouse assessed as change in plasma creatinine level at 10 mg/kg, ig measured after 30 mins (reference value: 1.77 +/- 0.05 mg/dl); type: organism-based; settings: in vivo, po, 0.5 h
Procedure, shortened: (§1)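 Swiss mice dosed intragastrically at 10 mg/kg (control canola oil 10 mL/kg). After 30 min, blood taken by heart puncture into heparin under light isoflurane anesthesia. Plasma obtained at 200 g for 10 min, hemolyzed samples discarded. ALT, AST, urea and creatinine measured with commercial kits. 5–6 mice per group; Student's t-test.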

[2] = Antioxidant activity assessed as ABTS radical scavenging activity at 10 uM relative to control; type: functional
Procedure, shortened: (§2)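 Compounds at 10–500 µM mixed with ABTS•+ solution; scavenging read as fall in absorbance at 734 nm, expressed as percent scavenging relative to vehicle. Trolox 10 µM as positive control. Mean ± SEM, n = 3; one-way ANOVA with Tukey.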

[3] = Ex vivo antioxidant activity in Swiss mouse assessed as inhibition of canola oil-induced lipid peroxidation in liver by measuring TBARS level at 10 mg/kg, ig measured after 30 mins (reference value: 271.5 +/- 43.88 /g); type: functional; settings: 0.5 h
[4] = Antioxidant activity assessed as DPPH radical scavenging activity at 500 uM incubated for 30 mins under dark condition relative to control; type: functional
Procedure, shortened: (§3)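 Compounds at 10–500 µM mixed with ethanolic DPPH solution. Incubated 30 min at 30 °C in the dark, then absorbance read at 517 nm. Scavenging expressed as percent relative to vehicle; Trolox 10 µM as positive control. Mean ± SEM, n = 3; one-way ANOVA with Tukey.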

[5] = Antioxidant activity assessed as DPPH radical scavenging activity at 10 uM incubated for 30 mins under dark condition relative to control; type: functional; procedure, shortened: as §3
[6] = Toxicity in Swiss mouse assessed as change in plasma ALT level at 10 mg/kg, ig measured after 30 mins (reference value: 110.90 +/- 12.4 IU/L); type: organism-based; settings: in vivo, po, 0.5 h; procedure, shortened: as §1
[7] = Antioxidant activity assessed as ferric ion reducing activity by measuring absorbance at 100 uM measured after 40 mins by FRAP assay (reference value: 0.11 +/- 0.02); type: functional
Procedure, shortened: (§4)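 Compounds at 10–500 µM mixed with FRAP reagent (FeCl3, triazine and sodium acetate buffer pH 3.2; 10:1:1). Incubated 40 min at 37 °C in the dark; absorbance reported. Vehicle and Trolox 10 µM as controls. Mean ± SEM, n = 3; one-way ANOVA with Tukey versus vehicle.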

[8] = Antioxidant activity assessed as ferric ion reducing activity by measuring absorbance at 500 uM measured after 40 mins by FRAP assay (reference value: 0.11 +/- 0.02); type: functional; procedure, shortened: as §4
[9] = Ex vivo antioxidant activity in Swiss mouse assessed as inhibition of canola oil-induced lipid peroxidation in brain by measuring TBARS level at 10 mg/kg, ig measured after 30 mins (reference value: 91.91 +/- 9.38 /g); type: functional; settings: 0.5 h
[10] = Toxicity in Swiss mouse assessed as change in plasma AST level at 10 mg/kg, ig measured after 30 mins (reference value: 148 +/- 8.08 […]); type: organism-based; settings: in vivo, po, 0.5 h; procedure, shortened: as §1
[11] = Ex vivo antioxidant activity in Swiss mouse assessed as inhibition of canola oil-induced glutathione peroxidase activity in brain by measuring oxidation of NADPH at 10 mg/kg, ig measured after 30 mins by spectrophotometric method (reference value: 12.8 +/- 2.28 nmol/g); type: functional; settings: 0.5 h
Procedure, shortened: (§5)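 Swiss mice dosed orally at 10 mg/kg (vehicle canola oil); brain S1 prepared 30 min later. SOD measured as inhibition of epinephrine autoxidation in Na2CO3 50 mM pH 10.3 at 480 nm, one unit = 50% inhibition at 26 °C. GPx measured as NADPH decay coupled to glutathione reductase with H2O2 and GSH. Mean ± SEM, 6 mice per group; Student's t-test.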

Brain [12] = assay: Antioxidant activity in Swiss mouse brain cerebral tissue assessed as inhibition of sodium azide-induced reactive species production by measuring fluorescence unit at 10 uM by DCHF-DA dye based spectrofluorimetric method (reference value: 139 +/- 26.8 U); type: functional
[13] = Antioxidant activity assessed as ABTS radical scavenging activity at 50 uM relative to control; type: functional; procedure, shortened: as §2
Brain [14] = assay: Antioxidant activity in Swiss mouse brain cerebral tissue assessed as inhibition of SNP-induced lipid peroxidation by measuring TBARS level at 50 uM incubated for 1 hr relative to control; type: functional, tissue-based; set-up: scale not given: the % may be the effect or the level left
Procedure, shortened: (§6)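 Whole brain of male adult Swiss mice homogenized in cold 50 mM Tris-HCl pH 7.4 (1/5 w/v) and spun 2400 g, 10 min, 4 °C; supernatant S1 used. Peroxidation induced with sodium nitroprusside in the presence of compound. Then SDS 8.1%, TBA 0.8% and acetic acid/HCl pH 3.4 added, heated 95 °C for 2 h; MDA measured as marker. Trolox 10 µM as positive control. n = 3; one-way ANOVA with Tukey versus induced.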

[15] = Antioxidant activity assessed as DPPH radical scavenging activity at 50 uM incubated for 30 mins under dark condition relative to control; type: functional; procedure, shortened: as §3
[16] = Ex vivo antioxidant activity in Swiss mouse assessed as inhibition of canola oil-induced lipid peroxidation in kidney by measuring TBARS level at 10 mg/kg, ig measured after 30 mins (reference value: 438.20 +/- 27.59 /g); type: functional; settings: 0.5 h
[17] = Toxicity in Swiss mouse assessed as change in plasma urea level at 10 mg/kg, ig measured after 30 mins (reference value: 90.31 +/- 0.74 mg/dl); type: organism-based; settings: in vivo, po, 0.5 h; procedure, shortened: as §1
[18] = Antioxidant activity assessed as DPPH radical scavenging activity at 100 uM incubated for 30 mins under dark condition relative to control; type: functional; procedure, shortened: as §3
[19] = Ex vivo antioxidant activity in Swiss mouse assessed as inhibition of canola oil-induced superoxide dismutase activity in brain by measuring SOD activity at 10 mg/kg, ig measured after 30 mins by spectrophotometric method (reference value: 25.44 +/- 4.12 U/min); type: functional; settings: 0.5 h; procedure, shortened: as §5
Brain [20] = assay: Antioxidant activity in Swiss mouse brain cerebral tissue assessed as inhibition of SNP-induced lipid peroxidation by measuring TBARS level at 100 uM incubated for 1 hr relative to control; type: functional, tissue-based; set-up: scale not given: the % may be the effect or the level left; procedure, shortened: as §6
[21] = Antioxidant activity assessed as ferric ion reducing activity by measuring absorbance at 10 uM measured after 40 mins by FRAP assay (reference value: 0.11 +/- 0.02); type: functional; procedure, shortened: as §4
Brain [22] = assay: Antioxidant activity in Swiss mouse brain cerebral tissue assessed as inhibition of SNP-induced lipid peroxidation by measuring TBARS level at 500 uM incubated for 1 hr relative to control; type: functional, tissue-based; set-up: scale not given: the % may be the effect or the level left; procedure, shortened: as §6
Brain [23] = assay: Antioxidant activity in Swiss mouse brain cerebral tissue assessed as inhibition of SNP-induced lipid peroxidation by measuring TBARS level at 10 uM incubated for 1 hr relative to control; type: functional, tissue-based; set-up: scale not given: the % may be the effect or the level left; procedure, shortened: as §6
[24] = Antioxidant activity assessed as ferric ion reducing activity by measuring absorbance at 50 uM measured after 40 mins by FRAP assay (reference value: 0.11 +/- 0.02); type: functional; procedure, shortened: as §4
[25] = Antioxidant activity assessed as ABTS radical scavenging activity at 100 uM relative to control; type: functional; procedure, shortened: as §2
[26] = Antioxidant activity assessed as ABTS radical scavenging activity at 500 uM relative to control; type: functional; procedure, shortened: as §2
Brain [27] = assay: Antioxidant activity in Swiss mouse brain cerebral tissue assessed as inhibition of sodium azide-induced reactive species production by measuring fluorescence unit at 50 uM by DCHF-DA dye based spectrofluorimetric method (reference value: 139 +/- 26.8 U); type: functional
Brain [28] = assay: Antioxidant activity in Swiss mouse brain cerebral tissue assessed as inhibition of sodium azide-induced reactive species production by measuring fluorescence unit at 100 uM by DCHF-DA dye based spectrofluorimetric method (reference value: 139 +/- 26.8 U); type: functional
[29] = Stability of compound in TsOH measured after 24 hrs; type: physicochemical
[30] = Stability of compound exposed to blue LED light using EtOH as solvent measured after 24 hrs; type: physicochemical
[31] = Stability of compound exposed to blue LED light using DMSO as solvent measured after 24 hrs; type: physicochemical
[32] = Stability of compound in Na2CO3 measured after 24 hrs; type: physicochemical
[33] = Stability of compound exposed to blue LED light using DCM as solvent measured after 24 hrs; type: physicochemical

Structure (SMILES) | Activity [1] [mg/dL] | Activity [2] [%] | Activity [3] [g⁻¹] | Activity [4] [%] | Activity [5] [%] | Activity [6] [IU/L] | Activity [7] | Activity [8] | Activity [9] [g⁻¹] | Activity [10] [IU/L] | Activity [11] [nmol/g] | Activity (Brain [12]) [U] | Activity [13] [%] | Activity [15] [%] | Activity [16] [g⁻¹] | Activity [17] [mg/dL] | Activity [18] [%] | Activity [19] [U/min] | Activity [21] | Activity (Brain [23]) [%] | further results
COP(=O)(OC)[Se]c1ccccc1 | 1.78 | 5.02 | 326 | 21.9 | 5.53 | 117.4 | 0.12 | 0.16 | 87.34 | 151.2 | 7.18 | 71.5 | 10.3 | 7.83 | 676.6 | 80.3 | 4.68 | 25.94 | 0.11 | 84.7 | Activity (Brain [14]): 80.6%; Activity (Brain [20]): 85.9%; Activity (Brain [22]): 79.8%; Activity [24]: 0.12
Cc1c(C)c2c(c(C)c1O)CCC(C)(C(=O)O)O2 (stereo not drawn) [TROLOX] |  | 94.3 |  |  | 93.5 |  |  |  |  |  |  | 99 |  |  |  |  |  |  | 0.39 | 29.8 | 
O=P(OCc1ccccc1)(OCc1ccccc1)[Se]c1ccccc1 | 1.52 | 3.85 | 263.8 | 5.04 | 2.19 | 138.1 | 0.4 | 1.02 | 83 | 155.3 | 6.39 | 61.7 | 3.06 | 3.94 | 580.5 | 98.59 | 3.72 | 17.54 | 0.16 | 59.5 | Activity [25]: 1.86%; Activity [26]: 12.4%; Activity [24]: 0.23
CCCCOP(=O)(OCCCC)[Se]c1ccccc1 | 1.75 | 1.92 | 249.4 | 7.38 | 6.14 | 140 | 0.15 | 0.3 | 87.71 | 159.3 | 5.5 | 98.3 | 8.76 | 18.4 | 371 | 105 | 12.2 | 23.85 | 0.11 | 79.3 | Activity (Brain [27]): 76.1 U; Activity (Brain [14]): 83.8%; Activity (Brain [28]): 61.4 U; Activity (Brain [20]): 90.4%; Activity [25]: 3.84%; Activity [26]: 2.34%; Activity (Brain [22]): 57%; Activity [24]: 0.15
COc1ccc([Se]P(=O)(OC)OC)cc1 | 2.36 | 6.76 | 280.8 | 19.1 | 3.72 | 119.5 | 0.19 | 0.26 | 64.64 | 151 | 4.98 | 94 | 8.6 | 6.95 | 422.5 | 74.39 | 11.9 | 13.47 | 0.16 | 87.6 | Activity (Brain [27]): 94.1 U; Activity (Brain [14]): 78.6%; Activity (Brain [28]): 67.2 U; Activity (Brain [20]): 78.1%; Activity [25]: 6.91%; Activity [26]: 19.8%; Activity (Brain [22]): 58%; Activity [24]: 0.16
CCOP(=O)(OCC)[Se]c1ccccc1 |  |  |  |  |  |  |  |  |  |  |  |  |  |  |  |  |  |  |  |  | Stabilty [29]: Stable; Stabilty [30]: Stable; Stabilty [31]: Stable; Stabilty [32]: Stable; Stabilty [33]: Stable
